Measurements as given in ChEMBL document CHEMBL1129944, “[[(Arylpiperazinyl)alkyl]thio]thieno[2,3-d]pyrimidinone derivatives as high-affinity, selective 5-HT1A receptor ligands” (J Med Chem, 1997).

Columns and labels:
[1] = target: T1, Adrenergic receptor alpha-1 (Rattus norvegicus, UniProt P15823+P23944+P43140); experiment: In vitro inhibitory concentration against radioligand [3H]prazosin binding to alpha-1 adrenergic receptor in rat cortical membrane.; type: cell membranes
T1 sequence (P15823 whole entry): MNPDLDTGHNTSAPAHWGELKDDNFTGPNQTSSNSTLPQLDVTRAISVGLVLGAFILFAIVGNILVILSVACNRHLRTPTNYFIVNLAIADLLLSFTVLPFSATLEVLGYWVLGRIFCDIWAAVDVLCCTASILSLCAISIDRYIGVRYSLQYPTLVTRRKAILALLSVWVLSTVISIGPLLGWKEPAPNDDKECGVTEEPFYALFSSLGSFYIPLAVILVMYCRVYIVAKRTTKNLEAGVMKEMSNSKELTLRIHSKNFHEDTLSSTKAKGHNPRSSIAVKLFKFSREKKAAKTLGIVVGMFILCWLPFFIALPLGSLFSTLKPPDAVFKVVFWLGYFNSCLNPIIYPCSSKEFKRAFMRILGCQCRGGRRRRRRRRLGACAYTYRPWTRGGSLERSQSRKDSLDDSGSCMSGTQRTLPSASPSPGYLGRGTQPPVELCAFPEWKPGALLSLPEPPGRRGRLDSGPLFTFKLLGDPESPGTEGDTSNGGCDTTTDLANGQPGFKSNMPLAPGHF
T1 sequence (P23944 whole entry): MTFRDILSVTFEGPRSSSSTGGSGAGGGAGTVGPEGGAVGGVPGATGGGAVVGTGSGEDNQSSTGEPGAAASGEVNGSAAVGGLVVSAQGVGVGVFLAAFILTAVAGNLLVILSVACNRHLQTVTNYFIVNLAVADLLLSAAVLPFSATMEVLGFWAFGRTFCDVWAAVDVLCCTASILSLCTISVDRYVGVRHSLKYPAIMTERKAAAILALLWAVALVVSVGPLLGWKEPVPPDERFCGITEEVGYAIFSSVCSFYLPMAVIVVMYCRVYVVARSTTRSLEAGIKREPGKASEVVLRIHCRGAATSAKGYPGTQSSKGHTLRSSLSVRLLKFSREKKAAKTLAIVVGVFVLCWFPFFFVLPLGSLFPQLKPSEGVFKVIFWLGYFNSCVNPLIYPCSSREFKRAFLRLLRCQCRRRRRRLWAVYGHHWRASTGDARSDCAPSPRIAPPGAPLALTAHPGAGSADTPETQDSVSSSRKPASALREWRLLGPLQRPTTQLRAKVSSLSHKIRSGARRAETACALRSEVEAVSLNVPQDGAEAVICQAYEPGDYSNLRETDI
T1 sequence (P43140 whole entry): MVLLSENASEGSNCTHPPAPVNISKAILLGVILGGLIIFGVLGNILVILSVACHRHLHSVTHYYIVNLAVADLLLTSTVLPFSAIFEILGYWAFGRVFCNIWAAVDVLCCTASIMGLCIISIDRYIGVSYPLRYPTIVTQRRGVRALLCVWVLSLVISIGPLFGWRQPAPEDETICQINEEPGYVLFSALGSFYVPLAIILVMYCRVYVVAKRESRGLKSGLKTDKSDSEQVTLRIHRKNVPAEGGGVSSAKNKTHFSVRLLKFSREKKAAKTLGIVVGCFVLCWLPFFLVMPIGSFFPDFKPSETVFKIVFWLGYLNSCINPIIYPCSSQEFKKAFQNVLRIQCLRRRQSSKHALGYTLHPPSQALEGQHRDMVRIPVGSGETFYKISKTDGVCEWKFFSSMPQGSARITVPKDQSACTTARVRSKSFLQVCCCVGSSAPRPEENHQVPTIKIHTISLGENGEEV
Summary of the method: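 Male CRL:CD(SD)BR-COBS rats (~150 g) were decapitated. Cortex was homogenized in 50 mM Tris-HCl pH 7.4, spun at 50000g, given 10 min at 37 °C and washed. Incubation buffer had 0.1% ascorbic acid and 10 μM pargyline. GF/B filtration and scintillation counting; IC50 from dose-inhibition curves.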

[2] = target: D(1A) dopamine receptor (Rattus norvegicus, UniProt P18901); experiment: In vitro inhibitory concentration against radioligand [3H]SCH-23390 binding to Dopamine receptor D1 in rat striatal membrane; type: cell membranes, Striatum
Summary of the method: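 Rat striatal membranes were incubated in 50 mM Tris-HCl pH 7.1 containing 10 μM pargyline, 120 mM NaCl, 5 mM KCl, 2 mM CaCl2, 1 mM MgCl2 and 0.1% ascorbic acid. [3H]SCH23390 0.4 nM final, 15 min at 37 °C; nonspecific binding with (-)-cis-flupentixol 10 μM. Filtered and counted; IC50 by curve analysis.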

[3] = target: T2, Serotonin 3 (5-HT3) receptor (Rattus norvegicus, UniProt P35563+Q9JJ16); experiment: In vitro inhibitory concentration against radioligand [3H]BRL-43694 binding to 5-hydroxytryptamine 3 receptor in rat cortical membrane; type: cell membranes
T2 sequence (P35563 whole entry): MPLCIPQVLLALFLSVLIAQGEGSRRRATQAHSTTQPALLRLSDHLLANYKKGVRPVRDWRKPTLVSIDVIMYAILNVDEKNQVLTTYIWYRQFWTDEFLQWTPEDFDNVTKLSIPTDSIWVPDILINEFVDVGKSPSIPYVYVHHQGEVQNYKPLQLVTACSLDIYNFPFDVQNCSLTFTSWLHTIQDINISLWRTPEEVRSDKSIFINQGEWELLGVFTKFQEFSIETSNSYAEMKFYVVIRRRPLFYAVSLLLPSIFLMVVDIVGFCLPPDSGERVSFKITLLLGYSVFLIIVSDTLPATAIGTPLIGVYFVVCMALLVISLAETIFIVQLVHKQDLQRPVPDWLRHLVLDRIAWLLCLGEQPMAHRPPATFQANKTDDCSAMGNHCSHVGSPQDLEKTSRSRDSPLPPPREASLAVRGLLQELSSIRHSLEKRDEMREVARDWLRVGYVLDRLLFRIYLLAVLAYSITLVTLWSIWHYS
T2 sequence (Q9JJ16 whole entry): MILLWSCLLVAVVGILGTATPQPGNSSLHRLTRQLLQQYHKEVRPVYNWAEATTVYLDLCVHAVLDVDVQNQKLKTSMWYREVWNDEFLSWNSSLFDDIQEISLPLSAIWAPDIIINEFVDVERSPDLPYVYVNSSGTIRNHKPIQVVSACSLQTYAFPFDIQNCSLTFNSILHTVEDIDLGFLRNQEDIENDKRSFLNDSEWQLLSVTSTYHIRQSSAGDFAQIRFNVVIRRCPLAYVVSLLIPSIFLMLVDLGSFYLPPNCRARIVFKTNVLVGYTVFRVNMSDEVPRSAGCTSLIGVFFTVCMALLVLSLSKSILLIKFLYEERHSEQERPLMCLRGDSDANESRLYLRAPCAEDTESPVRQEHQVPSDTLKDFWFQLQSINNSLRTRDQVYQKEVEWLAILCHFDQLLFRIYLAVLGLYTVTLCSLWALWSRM
Summary of the method: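 Rat cortex was homogenized in 50 mM Hepes-HCl pH 7.5, then incubated in 50 mM Hepes-HCl pH 7.4 with 10 μM pargyline. [3H]-BRL43694 1 nM final, 30 min at 25 °C; nonspecific binding with GR38032 10 μM. Filtration through GF/B, liquid scintillation counting, IC50 from dose-inhibition curves.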

Row | IC50 [1] [nM] | IC50 [2] [nM] | IC50 [3] [nM] | SMILES
1 | 506 | 600 | 20 | Cc1sc2nc(SCCCN3CCN(c4ncccn4)CC3)n(N)c(=O)c2c1C
2 | 36 | 800 | 600 | COc1ccccc1C1CCN(CCCSc2nc3sc(C)c(C)c3c(=O)n2N)CC1
3 | 7.3 | 400 | 800 | COc1ccccc1N1CCN(CCCSc2nc3sc(C)c(C)c3c(=O)n2N)CC1
